pEC50, pIC50: −log10 of the molar value.
Tests used:
Felid alphaherpesvirus 1 = experiment: Antiviral activity against Feline herpesvirus in feline […] cells assessed as inhibition of virus-induced cytopathicity; type: functional, organism-based
Human alphaherpesvirus 1 [1] = experiment: Antiviral activity against HSV1 KOS in human HEL cells assessed as protection against virus-induced cytopathicity; type: functional, organism-based; details: Human alphaherpesvirus 1, KOS
[2] = Cytotoxicity against human HEL cells assessed as drug level causing microscopically detectable alteration of normal cell morphology after 3 days; type: cell-based
L1210 = experiment: Antiproliferative activity against mouse L1210 cells after 2 days; type: cell-based; details: L1210, 48 h
Procedure, shortened: (§1)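 Cells seeded at 5 × 10⁴ to 7.5 × 10⁴ cells/200 µL with or without serial compound dilutions; incubated at 37 °C for 2 days (L1210) or 3 days (Molt4/C8, CEM). Cell numbers counted with a Coulter counter. CC₅₀ = concentration reducing proliferation by 50% versus untreated controls, read from plots of cell number (% of control) against concentration. Means of at least two independent experiments.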

[3] = Cytotoxicity against MDCK cells assessed as drug level causing microscopically detectable alteration of normal cell morphology; type: cell-based, Canis lupus familiaris; details: dog
Coxsackievirus B4 [4] = experiment: Antiviral activity against Coxsackievirus B4 in african green monkey Vero cells assessed as protection against virus-induced cytopathicity; type: functional, organism-based; details: Enterovirus B
Procedure, shortened: (§2)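 Confluent cell monolayers inoculated with 100 CCID₅₀ virus. After 1-2 h adsorption, residual virus removed and cultures incubated with varying compound concentrations. Cytopathicity scored once it reached completion in untreated infected controls. EC₅₀ = dose reducing virus-induced cytopathogenicity by 50%.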

[5] = Antiproliferative activity against human Molt4/C8 cells after 3 days; type: cell-based; details: MOLT-4, 72 h; procedure, shortened: as §1
Punta Toro virus = experiment: Antiviral activity against Punta Toro virus in african green monkey Vero cells assessed as protection against virus-induced cytopathicity; type: functional, organism-based; procedure, shortened: as §2
[6] = Cytotoxicity against human HeLa cells assessed as drug level causing microscopically detectable alteration of normal cell morphology after 3 days; type: cell-based
Procedure, shortened: (§3)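 Serial compound dilutions added to confluent HeLa or Vero monolayers. MCC = minimum concentration causing microscopically detectable alteration of cell morphology after 3 days of incubation.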

[7] = Cytotoxicity against african green monkey Vero cells assessed as drug level causing microscopically detectable alteration of normal cell morphology after 3 days; type: cell-based; details: chlorocebus sabaeus; procedure, shortened: as §3
[8] = biological target: Human immunodeficiency virus type 1 reverse transcriptase (Human immunodeficiency virus 1, UniProt Q72547); experiment: Inhibition of HIV1 reverse transcriptase p66/p51; details: read-out: IC50
Influenza A virus [9] = experiment: Antiviral activity against influenza H1N1 virus in MDCK cells assessed as reduction of virus-induced cytopathicity by visual cytopathic effect scoring method; type: functional, organism-based
Influenza A virus H3N2 [10] = experiment: Antiviral activity against influenza H3N2 virus in MDCK cells assessed as reduction of virus-induced cytopathicity by MTS method; type: functional, organism-based
Coxsackievirus B4 [11] = experiment: Antiviral activity against Coxsackievirus B4 in human HeLa cells assessed as protection against virus-induced cytopathicity; type: functional, organism-based; details: Enterovirus B; procedure, shortened: as §2
Vaccinia virus = experiment: Antiviral activity against Vaccinia virus Lederle in human HEL cells assessed as protection against virus-induced cytopathicity; type: functional, organism-based; details: Orthopoxvirus vaccinia
[12] = tested on: Human immunodeficiency virus 1; experiment: Antiviral activity against HIV1 3B in human CEM cells assessed as protection against virus-induced cytopathicity after 4 days; type: functional, organism-based; details: Human immunodeficiency virus 1, 3B, CCRF-CEM, 96 h
Procedure, shortened: (§4)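 CEM cells (~3 × 10⁵ cells/mL) infected with ~100 CCID₅₀ per mL of HIV-1 (IIIB) or HIV-2 (ROD), then seeded into wells containing compound dilutions. After 4 days at 37 °C, syncytium (giant cell) formation was examined microscopically. EC₅₀ = concentration protecting CEM cells from HIV cytopathicity by 50%.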

[13] = biological target: Human immunodeficiency virus type 1 reverse transcriptase (Human immunodeficiency virus 1, UniProt Q72547, L100I); experiment: Inhibition of HIV1 reverse transcriptase p66/p51 L100I mutant; details: read-out: IC50
Procedure, shortened: (§5)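 Substrate was 0.5 µg poly(rA)/oligo(dT) 10:1 (0.3 µM 3′-OH ends) with 10 µM [³H]dTTP, at 37 °C. Acid-precipitable radioactivity was counted on GF/C filters after TCA washes.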

Human respirovirus 3 = experiment: Antiviral activity against Parainfluenza virus type 3 in african green monkey Vero cells assessed as protection against virus-induced cytopathicity; type: functional, organism-based; details: Human respirovirus 3, Vero; procedure, shortened: as §2
[14] = tested on: Vesicular stomatitis virus; experiment: Antiviral activity against VSV in human HeLa cells assessed as protection against virus-induced cytopathicity; type: functional, organism-based
[15] = tested on: Mammalian orthoreovirus 1; experiment: Antiviral activity against Reovirus 1 in african green monkey Vero cells assessed as protection against virus-induced cytopathicity; type: functional, organism-based; details: Mammalian orthoreovirus 1, Vero; procedure, shortened: as §2
[16] = biological target: Human immunodeficiency virus type 1 reverse transcriptase (Human immunodeficiency virus 1, UniProt Q72547, Y181I); experiment: Inhibition of HIV1 reverse transcriptase p66/p51 Y181I mutant; details: read-out: IC50; procedure, shortened: as §5
Influenza B virus [17] = experiment: Antiviral activity against influenza B virus in MDCK cells assessed as reduction of virus-induced cytopathicity by MTS method; type: functional, organism-based
[18] = Cytotoxicity against feline CRFK cells by MTS assay; type: cell-based, Felis catus; details: cat
[19] = Cytotoxicity against MDCK cells by MTS assay; type: cell-based, Canis lupus familiaris; details: dog
Human alphaherpesvirus 1 [20] = experiment: Antiviral activity against thymidine kinase deficient and acyclovir resistant HSV1 KOS in human HEL cells assessed as protection against virus-induced cytopathicity; type: functional, organism-based; details: Human alphaherpesvirus 1, KOS
Feline coronavirus = experiment: Antiviral activity against Feline coronavirus in feline […] cells assessed as inhibition of virus-induced cytopathicity; type: functional, organism-based; details: Alphacoronavirus 1
Influenza B virus [21] = experiment: Antiviral activity against influenza B virus in MDCK cells assessed as reduction of virus-induced cytopathicity by visual cytopathic effect scoring method; type: functional, organism-based
Human alphaherpesvirus 2 = experiment: Antiviral activity against HSV2 G in human HEL cells assessed as protection against virus-induced cytopathicity; type: functional, organism-based; details: Human alphaherpesvirus 2, strain G; procedure, shortened: as §2
[22] = tested on: Respiratory syncytial virus; experiment: Antiviral activity against RSV Long in human HeLa cells assessed as protection against virus-induced cytopathicity; type: functional, organism-based; procedure, shortened: as §2
Sindbis virus = experiment: Antiviral activity against Sindbis virus in african green monkey Vero cells assessed as protection against virus-induced cytopathicity; type: functional, organism-based; procedure, shortened: as §2
Influenza A virus H3N2 [23] = experiment: Antiviral activity against influenza H3N2 virus in MDCK cells assessed as reduction of virus-induced cytopathicity by visual cytopathic effect scoring method; type: functional, organism-based
[24] = tested on: Human immunodeficiency virus 2; experiment: Antiviral activity against HIV2 ROD in human CEM cells assessed as protection against virus-induced cytopathicity after 4 days; type: functional, organism-based; details: Human immunodeficiency virus 2, ROD, CCRF-CEM, 96 h; procedure, shortened: as §4
CCRF-CEM = experiment: Antiproliferative activity against human CEM cells after 3 days; type: cell-based; details: 72 h; procedure, shortened: as §1
[25] = biological target: Human immunodeficiency virus type 1 reverse transcriptase (Human immunodeficiency virus 1, UniProt Q72547, K103N); experiment: Inhibition of HIV1 reverse transcriptase p66/p51 K103N mutant; details: read-out: IC50; procedure, shortened: as §5
[26] = tested on: Vesicular stomatitis virus; experiment: Antiviral activity against VSV in human HEL cells assessed as protection against virus-induced cytopathicity; type: functional, organism-based
Influenza A virus [27] = experiment: Antiviral activity against influenza H1N1 virus in MDCK cells assessed as reduction of virus-induced cytopathicity by MTS method; type: functional, organism-based; details: Influenza A virus, H1N1, MDCK

In the case of `Cc1cc(C)cc(S(=O)(=O)c2c(C(=O)NCC(N)=O)[nH]c3ccc([N+](=O)[O-])cc23)c1`, the pEC50 (Felid alphaherpesvirus 1) was < 4.00, the pEC50 (Human alphaherpesvirus 1 [1]) was < 4.70 and the MCC at 72 h [2] was 100 µM. The pIC50 (L1210) was < 3.30, the MCC [3] was 100 µM and the pEC50 (Coxsackievirus B4 [4]) was < 4.00. The pIC50 [5] was < 3.30, the pEC50 (Punta Toro virus) was < 4.00 and the MCC at 72 h [6] was > 100 µM. For the same compound, the MCC at 72 h [7] was > 100 µM, the pIC50 [8] was 7.47 and the pEC50 (Influenza A virus [9]) was < 4.70. The pEC50 (Influenza A virus H3N2 [10]) was < 4.70, the pEC50 (Coxsackievirus B4 [11]) was < 4.00 and the pEC50 (Vaccinia virus) was < 4.70. For the same compound, the pEC50 [12] was 8.62, the pIC50 [13] was 6.69 and the pEC50 (Human respirovirus 3) was < 4.00. The pEC50 [14] was < 4.00, the pEC50 [15] was < 4.00 and the pIC50 [16] was 5.54. The pEC50 (Influenza B virus [17]) was < 4.70, the CC50 [18] was > 100 µM and the CC50 [19] was > 100 µM. For the same compound, the pEC50 (Human alphaherpesvirus 1 [20]) was < 4.70, the pEC50 (Feline coronavirus) was < 4.00 and the pEC50 (Influenza B virus [21]) was < 4.70. For the same compound, the pEC50 (Human alphaherpesvirus 2) was < 4.70, the pEC50 [22] was < 4.00 and the pEC50 (Sindbis virus) was < 4.00. The pEC50 (Influenza A virus H3N2 [23]) was < 4.70, the pEC50 [24] was < 4.30 and the pIC50 (CCRF-CEM) was ≤ 3.30. The pIC50 [25] was 6.38, the pEC50 [26] was < 4.70 and the pEC50 (Influenza A virus [27]) was < 4.70.

In the case of `Cc1cc(C)cc(S(=O)(=O)c2c(C(=O)NC(C)CS(N)(=O)=O)[nH]c3ccc(Br)cc23)c1` (stereo not drawn), the pEC50 (Felid alphaherpesvirus 1) was < 4.70, the pEC50 (Human alphaherpesvirus 1 [1]) was < 5.40 and the MCC at 72 h [2] was 20 µM. For the same compound, the pIC50 (L1210) was 4.96, the MCC [3] was 4 µM and the pEC50 (Coxsackievirus B4 [4]) was 4.80. The pIC50 [5] was 5.03, the pEC50 (Punta Toro virus) was < 4.70 and the MCC at 72 h [6] was 20 µM. For the same compound, the MCC at 72 h [7] was ≥ 20 µM, the pIC50 [8] was 8.52 and the pEC50 (Influenza A virus [9]) was < 3.10. For the same compound, the pEC50 (Influenza A virus H3N2 [10]) was < 3.10, the pEC50 (Coxsackievirus B4 [11]) was 5.52 and the pEC50 (Vaccinia virus) was < 5.40. The pEC50 [12] was 8.64, the pIC50 [13] was 6.90 and the pEC50 (Human respirovirus 3) was < 4.70. For the same compound, the pEC50 [14] was < 5.40, the pEC50 [15] was < 4.70 and the pIC50 [16] was 5.07. For the same compound, the pEC50 (Influenza B virus [17]) was < 3.10, the CC50 [18] was 53 µM and the CC50 [19] was 1.9 µM. For the same compound, the pEC50 (Human alphaherpesvirus 1 [20]) was < 5.40, the pEC50 (Feline coronavirus) was < 4.70 and the pEC50 (Influenza B virus [21]) was < 3.10. For the same compound, the pEC50 (Human alphaherpesvirus 2) was < 5.40, the pEC50 [22] was ≤ 5.40 and the pEC50 (Sindbis virus) was < 4.70. For the same compound, the pEC50 (Influenza A virus H3N2 [23]) was < 3.10, the pEC50 [24] was < 5.00 and the pIC50 (CCRF-CEM) was 4.92. For the same compound, the pIC50 [25] was 5.88, the pEC50 [26] was < 5.40 and the pEC50 (Influenza A virus [27]) was < 3.10.

In the case of `Cc1cc(C)cc(S(=O)(=O)c2c(C(N)=O)[nH]c3ccc(Cl)cc23)c1`, the pEC50 (Felid alphaherpesvirus 1) was < 4.00, the pEC50 (Human alphaherpesvirus 1 [1]) was < 4.00 and the MCC at 72 h [2] was > 100 µM. For the same compound, the pIC50 (L1210) was ≤ 3.30, the MCC [3] was > 100 µM and the pEC50 (Coxsackievirus B4 [4]) was < 4.00. For the same compound, the pIC50 [5] was 4.70, the pEC50 (Punta Toro virus) was < 4.00 and the MCC at 72 h [6] was > 100 µM. For the same compound, the MCC at 72 h [7] was > 100 µM, the pIC50 [8] was 9.52 and the pEC50 (Influenza A virus [9]) was < 4.00. The pEC50 (Influenza A virus H3N2 [10]) was < 4.00, the pEC50 (Coxsackievirus B4 [11]) was < 4.00 and the pEC50 (Vaccinia virus) was < 4.00. For the same compound, the pEC50 [12] was 8.96, the pIC50 [13] was 7.22 and the pEC50 (Human respirovirus 3) was < 4.00. The pEC50 [14] was < 4.00, the pEC50 [15] was < 4.00 and the pIC50 [16] was 6.85. For the same compound, the pEC50 (Influenza B virus [17]) was < 4.00, the CC50 [18] was > 100 µM and the CC50 [19] was > 100 µM. The pEC50 (Human alphaherpesvirus 1 [20]) was < 4.00, the pEC50 (Feline coronavirus) was < 4.00 and the pEC50 (Influenza B virus [21]) was < 4.00. The pEC50 (Human alphaherpesvirus 2) was < 4.00, the pEC50 [22] was < 4.00 and the pEC50 (Sindbis virus) was < 4.00. The pEC50 (Influenza A virus H3N2 [23]) was < 4.00, the pEC50 [24] was < 5.70 and the pIC50 (CCRF-CEM) was 3.52. For the same compound, the pIC50 [25] was 8.52, the pEC50 [26] was < 4.00 and the pEC50 (Influenza A virus [27]) was < 4.00.
